# From ChEMBL document CHEMBL1136747, “Influence of the 5-HT6 receptor on acetylcholine release in the cortex: pharmacological characterization of 4-(2-bromo-6-pyrrolidin-1-ylpyridine-4-sulfonyl)phenylamine, a potent and selective 5-HT6 receptor antagonist” (J Med Chem, 2003)
# Experiments:
# [1] = target: T1, 5-hydroxytryptamine receptor 6 (Homo sapiens, UniProt P50406); test: Binding constant towards serotonin receptor subtype 5-hydroxytryptamine 6 receptor expressed in HeLa cells using [3H]LSD as radioligand; type: cell-based
# T1 sequence (P50406 whole entry): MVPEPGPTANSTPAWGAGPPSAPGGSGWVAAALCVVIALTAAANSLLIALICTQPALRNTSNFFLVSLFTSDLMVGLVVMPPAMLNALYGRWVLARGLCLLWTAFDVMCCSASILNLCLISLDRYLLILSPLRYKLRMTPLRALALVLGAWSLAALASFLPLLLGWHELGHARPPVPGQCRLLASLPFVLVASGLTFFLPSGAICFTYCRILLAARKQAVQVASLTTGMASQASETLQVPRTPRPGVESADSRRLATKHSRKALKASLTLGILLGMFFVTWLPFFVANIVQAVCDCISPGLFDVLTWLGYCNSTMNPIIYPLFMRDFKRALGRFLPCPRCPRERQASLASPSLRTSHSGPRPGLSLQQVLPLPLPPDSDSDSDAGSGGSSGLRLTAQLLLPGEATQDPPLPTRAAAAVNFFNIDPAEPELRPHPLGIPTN
# Procedure, shortened: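 Radioligand binding to human recombinant 5-HT6 receptor expressed in HeLa cells with [3H]-LSD. Values are the mean ± SEM of three independent determinations, each run in triplicate.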
# [2] = Half-life period after intravenous administration in rat; type: ADME, organism-based; conditions: in vivo
# Procedure, shortened: (§1)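 Rats were dosed at 10 mg/kg in PEG/PG/WIP 40/40/20, either by oral gavage or intravenously with the same dose and formulation. Plasma concentrations were followed over 8 h. PK parameters were derived as plasma clearance, apparent terminal half-life, bioavailability and steady-state volume of distribution, reported as average ± SEM.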
# [3] = In vivo plasma clearance after intravenous administration in rat; type: ADME, organism-based; conditions: read-out: Clp; procedure, shortened: as §1
# [4] = target: 5-hydroxytryptamine receptor 1D (Homo sapiens, UniProt P28221); test: Binding constant towards serotonin receptor subtype 5-hydroxytryptamine 1D receptor expressed in HEK 293 cells using [3H]LSD as radioligand; type: cell-based, HEK293
# Sequence of 5-hydroxytryptamine receptor 1D (P28221 whole entry): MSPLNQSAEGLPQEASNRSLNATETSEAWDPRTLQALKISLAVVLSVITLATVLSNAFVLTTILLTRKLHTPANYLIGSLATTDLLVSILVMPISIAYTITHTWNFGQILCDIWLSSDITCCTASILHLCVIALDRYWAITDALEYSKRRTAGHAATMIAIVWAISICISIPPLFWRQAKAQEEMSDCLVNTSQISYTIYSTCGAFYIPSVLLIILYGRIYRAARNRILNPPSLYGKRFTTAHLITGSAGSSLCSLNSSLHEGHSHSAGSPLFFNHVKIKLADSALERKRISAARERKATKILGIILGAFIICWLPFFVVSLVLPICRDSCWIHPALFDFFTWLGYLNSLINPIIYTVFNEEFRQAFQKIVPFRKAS
# Rattus norvegicus = test: Ratio of brain/plasma concentration after oral administration in rat expressed as percentage; type: ADME, organism-based
# Procedure, shortened: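 Rats dosed at 10 mg/kg by oral gavage in PEG/PG/WIP 40/40/20. Brain and plasma concentrations were measured, and the brain/plasma ratio is given as a percentage (average ± SEM).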
# [5] = Volume of distribution at steady state after intravenous administration in rat; type: ADME, organism-based; conditions: in vivo, read-out: Vss; procedure, shortened: as §1
# [6] = Partition coefficient (logD7.4); type: physicochemical; conditions: octanol/water, pH 7.4
# [7] = Half-life period after oral administration in rat; type: ADME, organism-based; conditions: in vivo; procedure, shortened: as §1
# [8] = target: 5-hydroxytryptamine receptor 2A (Homo sapiens, UniProt P28223); test: Binding constant towards serotonin receptor subtype 5-hydroxytryptamine 2A receptor expressed in 3T3 cells using [3H]-DOB as radioligand
# Sequence of 5-hydroxytryptamine receptor 2A (P28223 whole entry): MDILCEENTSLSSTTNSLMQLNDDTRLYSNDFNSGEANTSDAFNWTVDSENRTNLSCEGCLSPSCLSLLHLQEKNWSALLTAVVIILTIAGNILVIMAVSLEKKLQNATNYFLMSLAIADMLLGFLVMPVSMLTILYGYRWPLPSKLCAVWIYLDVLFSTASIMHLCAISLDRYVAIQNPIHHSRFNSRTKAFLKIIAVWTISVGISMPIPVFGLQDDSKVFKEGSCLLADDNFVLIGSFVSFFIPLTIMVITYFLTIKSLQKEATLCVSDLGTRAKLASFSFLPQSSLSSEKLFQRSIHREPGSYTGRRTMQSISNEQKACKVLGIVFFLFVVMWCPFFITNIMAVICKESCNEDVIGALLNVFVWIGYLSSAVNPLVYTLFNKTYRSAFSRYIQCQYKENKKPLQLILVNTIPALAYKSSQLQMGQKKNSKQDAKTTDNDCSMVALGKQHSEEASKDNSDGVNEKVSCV
# [9] = Dissociation constant was determined
# [10] = target: 5-hydroxytryptamine receptor 7 (Homo sapiens, UniProt P34969); test: Binding constant towards serotonin receptor subtype 5-hydroxytryptamine 7 receptor expressed in CHO cells using [3H]LSD as radioligand; type: cell-based
# Sequence of 5-hydroxytryptamine receptor 7 (P34969 whole entry): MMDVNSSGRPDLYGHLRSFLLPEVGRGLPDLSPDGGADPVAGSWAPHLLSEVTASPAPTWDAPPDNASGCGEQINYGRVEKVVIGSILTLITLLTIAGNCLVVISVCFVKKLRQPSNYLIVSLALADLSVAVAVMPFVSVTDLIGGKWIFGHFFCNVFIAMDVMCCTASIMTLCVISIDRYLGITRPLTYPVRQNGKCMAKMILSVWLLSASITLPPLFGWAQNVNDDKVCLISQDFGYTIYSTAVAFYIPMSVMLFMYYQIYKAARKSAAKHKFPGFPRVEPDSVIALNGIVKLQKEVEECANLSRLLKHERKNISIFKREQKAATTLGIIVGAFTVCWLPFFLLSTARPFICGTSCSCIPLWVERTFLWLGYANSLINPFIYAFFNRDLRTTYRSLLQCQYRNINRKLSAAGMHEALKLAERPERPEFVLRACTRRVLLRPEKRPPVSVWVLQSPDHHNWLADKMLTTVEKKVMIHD
# [11] = Bioavailability after oral administration in rat expressed as percentage; type: ADME, organism-based; conditions: in vivo; procedure, shortened: as §1
# [12] = target: T2, 5-hydroxytryptamine receptor 2C (Homo sapiens, UniProt P28335); test: Binding constant towards serotonin receptor subtype 5-hydroxytryptamine 2C receptor expressed in 3T3 cells using [3H]5-HT as radioligand; type: cell-based, NIH3T3
# T2 sequence (P28335 whole entry): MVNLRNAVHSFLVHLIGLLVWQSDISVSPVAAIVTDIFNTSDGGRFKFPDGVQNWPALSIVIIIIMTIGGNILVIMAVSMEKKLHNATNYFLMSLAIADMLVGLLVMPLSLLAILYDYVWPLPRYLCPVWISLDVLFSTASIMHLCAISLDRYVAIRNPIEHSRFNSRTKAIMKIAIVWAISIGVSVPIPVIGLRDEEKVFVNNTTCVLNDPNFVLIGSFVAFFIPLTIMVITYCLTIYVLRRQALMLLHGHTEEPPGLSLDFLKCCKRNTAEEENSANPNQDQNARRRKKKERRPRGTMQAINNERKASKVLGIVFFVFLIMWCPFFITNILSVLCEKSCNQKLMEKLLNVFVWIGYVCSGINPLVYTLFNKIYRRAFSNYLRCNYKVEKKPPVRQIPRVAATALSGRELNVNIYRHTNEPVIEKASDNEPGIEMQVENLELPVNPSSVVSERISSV
# [13] = target: T1, 5-hydroxytryptamine receptor 6; test: Antagonism assessed in a functional cAMP binding assay using 5-CT to stimulate human 5-hydroxytryptamine 6 receptor expressed in HEK 293 cells; type: cell-based, HEK293; conditions: read-out: pA2 (converted)
# Procedure, shortened: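 Human 5-HT6 receptor stably expressed in HEK-293 cells; adenylate cyclase (cAMP) activity stimulated with 5-CT. 5-CT concentration–response curves were run with increasing antagonist concentrations, and the shift was analysed by Schild analysis, n = 3.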
Ki [1] [µM],Ki [4] [µM],Ki [8] [µM],Ki [10] [µM],Ki [12] [µM],Structure (SMILES),also measured
0.0427,,,,,CNc1cc(S(=O)(=O)Nc2ccc(N)cc2)cc(Br)n1,
0.0537,,,,,Nc1ccc(S(=O)(=O)c2cc(Br)nc(Br)c2)cc1,
0.001,> 100,1.45,> 100,> 10,Nc1ccc(S(=O)(=O)c2cc(Br)nc(N3CCCC3)c2)cc1,half-life [2]: 3.7 h; clearance [3]: 20 mL/min/kg; Ratio (Rattus norvegicus): 24%; Vd [5]: 1.4 L/kg; logD [6]: 3.3; half-life [7]: 3 h; pKa [9]: < 2; bioavailability [11]: 46%; Kb [13]: 0.00316 µM
0.055,> 10,> 10,> 10,> 10,CNc1cc(NS(=O)(=O)c2ccc(N)cc2)nc(NC)n1,
0.000115,1.12,,> 10,0.0204,Nc1ccc(S(=O)(=O)c2cc(Br)nc(N3CCNCC3)c2)cc1,
0.00229,> 10,,> 10,> 10,CNc1cc(S(=O)(=O)c2ccc(N)cc2)cc(Br)n1,
